Measurements published in PMC5709104 (Haematologica, 2017).
“Also recorded” adds a separate entry of the source.

Columns and labels:
MER = MER (Homo sapiens, UniProt Q12866); test: Cell-based tyrosine kinase inhibition assay; details: recombinant kinase expressing Ba/F3 cells, 48 hr
FLT3 = FLT3 (Homo sapiens, UniProt P36888); test: Cell-based tyrosine kinase inhibition assay; details: recombinant kinase expressing Ba/F3 cells, 48 hr
MOLM13 cells [1] = test: Viable cell number and apoptosis by flow cytometry; assay type: cell-based, human
Outline: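 Viable cell number and apoptosis in MOLM13 cells measured by flow cytometry. Single-agent runs used vehicle (0.1% DMSO) or varying doses of test compound for 48 h or 72 h. Combination runs used vehicle (0.2% DMSO), 1 μM cytarabine, test compound (10 or 50 nM) or both, for 48 h. Student's t-test against cytarabine-treated cells.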

MV4;11 cells [2] = test: Viable cell number and apoptosis by flow cytometry; assay type: cell-based; details: 10 nM, 48 hours
Outline: (§1)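 MV4;11 and OCI-AML3 cells incubated 48 h with vehicle (0.1% DMSO) or varying doses of test compound. Viable cell number and apoptosis measured by flow cytometry.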

OCI-AML3 cells = test: Viable cell number and apoptosis by flow cytometry; assay type: cell-based; details: varying doses, 48 hours, OCI-AML3 (FLT3 WT)
Outline: as §1

HL60 cells = test: Viable cell number and apoptosis by flow cytometry; assay type: cell-based; details: FLT3 WT HL60, data not shown
[3] = system: MOLM13 cells in co-culture with MSC; test: In vitro co-culture system with MSC, viability by flow cytometry; assay type: cell-based, human; details: 50 nM, 72 hours
Outline: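 MOLM13 cells grown in monoculture or co-cultured with bone marrow-derived mesenchymal stromal cells (patient-derived, IRB-approved). Treated 72 h with vehicle or test compound. Viable cells measured by flow cytometry.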

[4] = system: MOLM13 control shRNA (GFP) cells; test: Viability and apoptosis by flow cytometry, control shRNA cells; assay type: cell-based, human; details: 10 nM, 48 hours
Outline: (§2)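 MOLM13 cells carrying control shRNA (GFP target) or p53 shRNA incubated 48 h with varying doses of test compound. Viability and apoptosis measured by flow cytometry. p53 knockdown checked by immunoblot densitometry against tubulin. Student's t-test against GFP control.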

MOLM13 p53 shRNA cells = test: Viability and apoptosis by flow cytometry, p53 knockdown cells; assay type: cell-based, human; details: 10 nM, 48 hours
Outline: as §2

MOLM13 cells [5] = test: DNA synthesis and cell cycle assay; assay type: cell-based, human; details: 24 hours
Outline: (§3)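 MOLM13 and MV4;11 cells exposed to vehicle or varying doses of test compound for 24 h. Cell cycle status assessed by FX Cycle Violet DNA staining and DNA synthesis by EdU incorporation (Click-It EdU kit), both read by flow cytometry. Student's t-test against vehicle-treated cells.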

MV4;11 cells [6] = test: DNA synthesis and cell cycle assay; assay type: cell-based; details: 24 hours
Outline: as §3

[7] = system: MOLM13, MV4:11, OCI-AML3, and HL60 cells; test: Trypan blue staining of cells collected for RPPA; assay type: cell-based; details: all other cases (vehicle or ONO-7475, 24 hours; MOLM13, MV4:11, OCI-AML3, HL60)
MOLM13 cells [8] = test: Reverse phase protein analysis; assay type: cell-based, human; details: RPPA, 10 nM, 50 nM or 100 nM, 24 hours, at least 2-fold
OCI-AML3 = test: Reverse phase protein analysis; assay type: cell-based; details: RPPA, 24 hours, FLT3 WT OCI-AML3
HL60 = test: Reverse phase protein analysis; assay type: cell-based; details: RPPA, 24 hours, FLT3 WT HL60
PLK1 = test: Immunoblot analysis; assay type: cell-based; details: 50 nM or 100 nM, 24 hours, MOLM13 and MV4;11
Outline: (§4)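 MOLM13 and MV4;11 cells incubated 24 h with vehicle or varying doses of test compound, then lysed. Total protein separated by SDS-PAGE and immunoblotted, with infrared imaging detection. Densitometry ratios taken to tubulin loading control, or to the total protein for phospho-proteins.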

RB phosphorylation = test: Immunoblot analysis; assay type: cell-based; details: even at the lowest dose, 24 hours, MOLM13 and MV4;11
Outline: as §4

AXL [9] = test: Immunoblot analysis; assay type: cell-based; details: even at the lowest dose, 24 hours, MOLM13 and MV4;11
Outline: as §4

Cyclin B1 = test: Immunoblot analysis; assay type: cell-based; details: 10 nM, 24 hours, MOLM13 and MV4;11
Outline: as §4

CDK1 = test: Immunoblot analysis; assay type: cell-based; details: 10 nM, 24 hours, MOLM13 and MV4;11
Outline: as §4

ERK phosphorylation = test: Immunoblot analysis; assay type: cell-based; details: 10 nM, 24 hours, MOLM13
Outline: as §4

MCL-1 = test: Immunoblot analysis; assay type: cell-based; details: 24 hours
Outline: as §4

FLT3 phosphorylation = test: Immunoblot analysis; assay type: cell-based; details: 10 nM
Outline: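 MOLM13 and MV4;11 cells exposed to vehicle or test compound, lysed, total protein resolved by SDS-PAGE, immunoblotted for FLT3 phosphorylation, with infrared imaging detection. Tubulin as loading control.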

phosphorylation of S6 = test: Immunoblot analysis; assay type: cell-based; details: 24 hours, MOLM13
Outline: as §4

p38 phosphorylation = test: Immunoblot analysis; assay type: cell-based; details: 24 hours, MOLM13; due to reduction of total p38
Outline: as §4

PLK-1 mRNA = test: qRT-PCR gene expression analysis; assay type: cell-based; details: 24 hours; for reduction of PLK-1 mRNA relative to B2M: MOLM13
Outline: (§5)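 MOLM13 and MV4;11 cells incubated 24 h with vehicle or varying doses of test compound. Total RNA extracted and reverse transcribed. PLK-1, CDK1 and CCNB1 transcripts quantified by TaqMan qRT-PCR and normalized to B2M.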

CDK1 mRNA = test: qRT-PCR gene expression analysis; assay type: cell-based; details: 10 nM, 24 hours, MOLM13 and MV4;11
Outline: as §5

CCNB1 mRNA = test: qRT-PCR gene expression analysis; assay type: cell-based; details: 10 nM, 24 hours, MOLM13 and MV4;11
Outline: as §5

AXL mRNA = test: qRT-PCR gene expression analysis; assay type: cell-based; details: 24 hours
MOLM13 luc/gfp cells = test: Human AML murine xenograft model; assay type: in vivo, NSG mice
Outline: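 MOLM13 cells lentivirally transduced with firefly luciferase/copGFP, injected into NSG mice. Control feed for one week, then control feed or feed containing 0.004% (~6 mg/kg daily; N=5 per group) or 0.013% (~20 mg/kg daily; N=9 control, N=10 treated) test compound. Leukemic burden by weekly IVIS imaging. Sternum (BM) and liver from moribund mice examined by H&E.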

AXL [10] = details: cited from earlier work
[11] = system: refractory or relapse AML; details: single agent; cited from earlier work
resistant cells = details: cited from earlier work

MER, sequence (Q12866 21-999): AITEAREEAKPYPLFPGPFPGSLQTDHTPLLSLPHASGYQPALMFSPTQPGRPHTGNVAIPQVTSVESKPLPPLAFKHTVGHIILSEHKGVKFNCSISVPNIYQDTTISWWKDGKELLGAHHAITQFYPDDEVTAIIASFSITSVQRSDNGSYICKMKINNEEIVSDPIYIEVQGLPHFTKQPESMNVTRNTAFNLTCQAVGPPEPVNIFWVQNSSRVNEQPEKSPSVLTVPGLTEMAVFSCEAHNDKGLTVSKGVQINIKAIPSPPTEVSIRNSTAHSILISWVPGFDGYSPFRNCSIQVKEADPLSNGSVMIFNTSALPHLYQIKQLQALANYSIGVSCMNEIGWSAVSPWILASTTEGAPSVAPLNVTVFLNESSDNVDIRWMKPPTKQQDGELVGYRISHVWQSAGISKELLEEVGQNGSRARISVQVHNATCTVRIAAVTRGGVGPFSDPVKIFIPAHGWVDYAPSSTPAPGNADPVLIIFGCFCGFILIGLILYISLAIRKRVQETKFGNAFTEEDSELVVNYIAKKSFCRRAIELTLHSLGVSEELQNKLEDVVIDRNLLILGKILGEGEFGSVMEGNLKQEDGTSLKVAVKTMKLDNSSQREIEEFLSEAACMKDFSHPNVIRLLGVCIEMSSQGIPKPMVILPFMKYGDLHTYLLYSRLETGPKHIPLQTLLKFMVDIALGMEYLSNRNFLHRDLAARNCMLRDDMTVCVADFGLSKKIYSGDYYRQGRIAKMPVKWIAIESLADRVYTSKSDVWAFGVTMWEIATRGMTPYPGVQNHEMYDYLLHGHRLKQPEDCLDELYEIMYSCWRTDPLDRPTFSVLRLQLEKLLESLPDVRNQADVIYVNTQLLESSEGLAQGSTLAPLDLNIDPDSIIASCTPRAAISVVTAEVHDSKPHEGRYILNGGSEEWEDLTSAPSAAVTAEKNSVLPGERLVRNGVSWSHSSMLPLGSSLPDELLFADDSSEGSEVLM
FLT3, sequence (P36888 27-993): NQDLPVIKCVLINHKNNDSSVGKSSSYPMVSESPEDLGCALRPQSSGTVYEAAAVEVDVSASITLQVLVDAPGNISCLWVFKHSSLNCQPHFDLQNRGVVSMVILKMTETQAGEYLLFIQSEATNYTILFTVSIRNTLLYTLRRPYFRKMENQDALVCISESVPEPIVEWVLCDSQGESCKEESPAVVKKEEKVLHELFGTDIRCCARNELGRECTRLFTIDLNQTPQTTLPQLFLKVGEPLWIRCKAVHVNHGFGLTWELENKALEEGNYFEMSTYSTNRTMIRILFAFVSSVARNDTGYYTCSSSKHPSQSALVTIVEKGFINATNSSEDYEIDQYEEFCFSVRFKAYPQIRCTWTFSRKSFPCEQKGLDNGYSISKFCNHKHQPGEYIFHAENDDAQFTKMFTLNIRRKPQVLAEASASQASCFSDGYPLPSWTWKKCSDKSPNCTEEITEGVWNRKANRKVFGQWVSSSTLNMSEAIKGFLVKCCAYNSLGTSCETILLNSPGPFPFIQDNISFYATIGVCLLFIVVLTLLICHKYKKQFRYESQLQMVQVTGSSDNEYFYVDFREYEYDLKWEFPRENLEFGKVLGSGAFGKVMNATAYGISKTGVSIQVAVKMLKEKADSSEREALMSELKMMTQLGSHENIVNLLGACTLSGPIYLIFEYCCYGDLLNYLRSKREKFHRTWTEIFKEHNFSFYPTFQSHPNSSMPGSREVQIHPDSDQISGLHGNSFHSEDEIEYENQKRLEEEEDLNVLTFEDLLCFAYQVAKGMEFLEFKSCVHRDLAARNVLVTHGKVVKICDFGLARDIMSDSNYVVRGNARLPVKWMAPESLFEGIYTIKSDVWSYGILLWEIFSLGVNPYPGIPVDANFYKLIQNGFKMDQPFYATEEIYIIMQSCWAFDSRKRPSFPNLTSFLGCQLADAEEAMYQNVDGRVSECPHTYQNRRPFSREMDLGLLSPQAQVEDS

COc1cc2nccc(Oc3ccc(NC(=O)c4cc5c(n(-c6ccccc6)c4=O)CCCC5=O)nc3)c2cc1OC [ONO-7475]
IC50 (MER): 1 nM
IC50 (FLT3): 147 nM
apoptosis (MOLM13 cells [1]; 10 nM, 48 hours, MOLM13): induced apoptosis
reduction of cell viability (MOLM13 cells [1]; 10 nM, 48 hours, MOLM13): > 50%
cells becoming apoptotic (MOLM13 cells [1]; 10 nM, 72 hours, MOLM13): > 70%
viable cells (MOLM13 cells [1]; 10 nM, 72 hours, MOLM13 monoculture): nearly eliminated all viable MOLM13 cells
viable cell numbers and apoptosis, single agent (MOLM13 cells [1]; ONO-7475 alone (10nM or 50 nM), 48 hours, MOLM13): effective
apoptosis (MV4;11 cells [2]): induced apoptosis
reduction of cell viability (MV4;11 cells [2]): > 50%
apoptosis (OCI-AML3 cells): did not induce apoptosis
viable cell number (OCI-AML3 cells): slightly reduced
sensitivity to drug (HL60 cells): resistant
protection of AML cells by MSC from the inhibitor [3]: abrogated most of this effect
apoptosis [4]: without inducing apoptosis
reduction of viability [4]: ~ 55%
apoptosis (MOLM13 p53 shRNA cells): ~ 20%
reduction of viability (MOLM13 p53 shRNA cells): > 70%
suppression of DNA synthesis (MOLM13 cells [5]; 5 nM): > 2 fold
cell cycle status (MOLM13 cells [5]): potently induced G0/G1 arrest
suppression of DNA synthesis (MV4;11 cells [6]; 5 nM): > 2 fold
cell cycle status (MV4;11 cells [6]): potently induced G0/G1 arrest
viable cells (Trypan blue) [7]: > 95%
Proteins increased in MOLM13 cells by ONO-7475 (MOLM13 cells [8]): H2AX (phospho; pS140)
change (i.e., 2-fold) in the level of protein (OCI-AML3): no significant change
change (i.e., 2-fold) in the level of protein (HL60): no significant change
PLK1 protein (PLK1): Little, if any, PLK1 was detected
RB phosphorylation (RB phosphorylation): blocked RB phosphorylation
AXL protein (AXL [9]): induced AXL
Cyclin B1 protein (Cyclin B1): potently suppressed
CDK1 protein (CDK1): potently suppressed
reduction of ERK phosphorylation (ERK phosphorylation): ~ 50%
suppression of MCL-1 (MCL-1; 10 nM, MOLM13): > 80%
reduction of MCL-1 (MCL-1; 100 nM, MV4;11): 50%
p-FLT3 (FLT3 phosphorylation; MOLM13): greatly reduced
p-FLT3 (FLT3 phosphorylation; MV4;11): nearly eliminated
phosphorylation of S6 (phosphorylation of S6): inhibited the phosphorylation of S6
p38 phosphorylation (p38 phosphorylation): p38 phosphorylation was reduced
suppression of PLK-1 mRNA compared with MOLM13 (PLK-1 mRNA; 10 nM and 50 nM, MV4;11): more potently suppressed
reduction of PLK-1 mRNA relative to B2M (PLK-1 mRNA; 10 nM): ~ 60%
reduction of PLK-1 mRNA relative to B2M (PLK-1 mRNA; 50 nM): ~ 80%
reduction of CDK1 mRNA relative to B2M (CDK1 mRNA): at least 60%
reduction of CCNB1 mRNA relative to B2M (CCNB1 mRNA): at least 60%
increase of AXL mRNA relative to B2M (AXL mRNA; 10 nM, MOLM13 and MV4;11): ~ 3.5 fold
increase of AXL mRNA relative to B2M (AXL mRNA; 50 nM, MOLM13): > 6 fold
increase of AXL mRNA relative to B2M (AXL mRNA; 50 nM, MV4;11): > 8 fold
mice with reduced leukemic burden compared to control (IVIS imaging) (MOLM13 luc/gfp cells; 0.004% ONO-7475 feed, Day 14): three out of five
leukemia infiltration in the liver (H&E) (MOLM13 luc/gfp cells; 0.013% ONO-7475 feed): little, if any, AML cells in the liver; also recorded: minimal presence of MOLM13 cells in the liver

CCc1nc(C(N)=O)c(Nc2ccc(N3CCC(N4CCN(C)CC4)CC3)c(OC)c2)nc1NC1CCOCC1 [Gilteritinib, gilteritinib]
IC50 (AXL [10]): 0.7 nM
patients achieving some response [11]: 40%
patients exhibiting inhibition of FLT3 phosphorylation [11]: 90%
tolerability [11]: well tolerated

Nc1nc(Nc2ccc3c(c2)CC[C@@H](N2CCCC2)CC3)nn1-c1cc2c(nn1)-c1ccccc1CCC2 [BGB324]
sensitisation to a combination of decitabine and vorinostat (resistant cells): could sensitize resistant cells

Nc1ccn([C@@H]2O[C@H](CO)[C@@H](O)[C@@H]2O)c(=O)n1 [AraC, Cytarabine, reference compound]
viable cell numbers and apoptosis, single agent (MOLM13 cells [1]; 1 μM AraC alone, 48 hours, MOLM13): effective
